According to ChEMBL document CHEMBL1944504, “Toward the definition of stereochemical requirements for MT2-selective antagonists and partial agonists by studying 4-phenyl-2-propionamidotetralin derivatives” (J Med Chem, 2011):

What was measured:
[1] = Displacement of 2-[125I]iodomelatonin from human MT1 receptor expressed in […] NIH3T3 cells after 90 mins; assay type: cell-based
Summary of the method: (§1)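 Competition binding on membranes from NIH3T3 cells expressing the cloned human receptor (5−10 μg protein per tube). Incubation with 100 pM 2-[¹²⁵I]iodomelatonin for 90 min at 37 °C in 50 mM Tris-HCl, pH 7.4. Melatonin was tested at 10⁻¹⁰−10⁻⁶ M; nonspecific binding was defined with 10 μM melatonin. IC₅₀ came from nonlinear fitting and was converted to pKi by Cheng−Prusoff; values are means of ≥3 independent duplicate determinations.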

[2] = Antagonist activity at human MT2 receptor expressed in […] NIH3T3 cells after 30 mins by [35S]GTPgammaS binding assay relative to melatonin; assay type: functional
[3] = Displacement of 2-[125I]iodomelatonin from human MT2 receptor expressed in […] NIH3T3 cells after 90 mins; assay type: cell-based; summary of the method: as §1
[4] = Antagonist activity at human MT1 receptor expressed in […] NIH3T3 cells after 30 mins by [35S]GTPgammaS binding assay relative to melatonin; assay type: functional
[5] = Partial agonist activity at human MT2 receptor expressed in […] NIH3T3 cells after 30 mins by [35S]GTPgammaS binding assay relative to melatonin; assay type: functional
[6] = Partial agonist activity at human MT1 receptor expressed in […] NIH3T3 cells after 30 mins by [35S]GTPgammaS binding assay relative to melatonin; assay type: functional

CCC(=O)N[C@@H]1Cc2ccccc2[C@@H](c2ccccc2)C1 gave a pKi [1] of 5.67, an Intrinsic activity [2] of -0.14 and a pKi [3] of 6.1. For the same molecule, the Intrinsic activity [4] was -0.23.
With CCC(=O)N[C@@H]1Cc2ccccc2[C@H](c2ccccc2)C1 the pKi [1] was 7.02, the Intrinsic activity [5] was 0.45 and the pKi [3] was 9.26. It also gave an Intrinsic activity [4] of 0.15.
In the case of CCC(=O)N[C@H]1Cc2ccccc2[C@H](c2ccccc2)C1, the pKi [1] is reported as 6.89, the Intrinsic activity [5] is reported as 0.48 and the Intrinsic activity [6] is reported as 0.33. For the same molecule, the pKi [3] was 8.02.
With CCC(=O)N[C@H]1Cc2ccccc2[C@@H](c2ccccc2)C1 the pKi [1] was 6.59, the Intrinsic activity [2] was 0.11 and the pKi [3] was 7.01. The Intrinsic activity [4] was 0.06.
CCC(=O)N[C@@H]1Cc2c(OC)cccc2[C@H](c2ccccc2)C1 (racemic) showed a pKi [1] of 7.83, an Intrinsic activity [5] of 0.44 and a pKi [3] of 10.22. For the same molecule, the Intrinsic activity [4] was 0.2.
In the case of CCC(=O)N[C@H]1Cc2c(OC)cccc2[C@H](c2ccccc2)C1 (racemic), the pKi [1] is reported as 7.04, the Intrinsic activity [2] is reported as 0.21 and the pKi [3] is reported as 9.71. The Intrinsic activity [4] was 0.02.
With CCC(=O)N[C@@H]1Cc2c(Br)cccc2[C@H](c2ccccc2)C1 (racemic) the pKi [1] was 7.99, the Intrinsic activity [5] was 0.65 and the Intrinsic activity [6] was 0.49. For the same molecule, the pKi [3] was 10.85.
Molecule CCC(=O)N[C@@H]1Cc2ccccc2[C@H](c2ccccc2)C1 (racemic) has a pKi [1] of 7.12, an Intrinsic activity [5] of 0.46 and a pKi [3] of 9.16. It also gave an Intrinsic activity [4] of 0.23.
Work on CCC(=O)N[C@H]1Cc2ccccc2[C@H](c2ccccc2)C1 (racemic) yielded a pKi [1] of 6.65, an Intrinsic activity [5] of 0.4 and an Intrinsic activity [6] of 0.41. It also gave a pKi [3] of 8.06.
CCC(=O)NC1=Cc2ccccc2C(c2ccccc2)C1 (racemic) gave a pKi [1] of 7.3, an Intrinsic activity [5] of 0.59 and a pKi [3] of 7.43. It also gave an Intrinsic activity [4] of 0.14.
Molecule CCC(=O)NC1=Cc2c(OC)cccc2C(c2ccccc2)C1 (racemic) has a pKi [1] of 6.74, an Intrinsic activity [5] of 0.49 and an Intrinsic activity [6] of 0.32. It also gave a pKi [3] of 7.11.
For CCC(=O)NCC1=Cc2ccccc2C(c2ccccc2)C1 (racemic), the pKi [1] was 7.69, the Intrinsic activity [2] was 0.02 and the pKi [3] was 8.46. It also gave an Intrinsic activity [4] of 0.01.
